Assay type in all cases: in vivo, NMRI nu/nu mice
The test system of data set [1] is MPC-mCherry tumors. Put plainly: Renal. As to conditions: for DAred, reduction of renal dopamine excretion [14-28 days pci] / NEred, reduction of renal norepinephrine excretion [14-28 days pci] / NMNred, reduction of renal normetanephrine excretion [14-28 days pci]: doxorubicin 6.9 µmol/kg, AN-238 0.2 µmol/kg, [^177Lu]Lu-DOTATATE 80 MBq/animal, urine LC-MS/MS, compared to control, mean ± SEM.

The subject of data set [2] is MPC-mCherry tumors. Put plainly: ^177Lu activity in MPC-mCherry tumors after treatment, monitored by PLI. As to conditions: not decay-corrected, 80 MBq/animal. A digest of the protocol: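 Radioligand was made by heating [177Lu]LuCl3 (pH 5.2, NH4OAc) with 14 nmol peptide at 90 °C for 20 min, giving >97% HPLC radiochemical purity. 80 MBq (1.2 nmol)/mouse was given by tail vein in Infesol 15 from 15 days pci. Tumour ROIs were thresholded on mCherry/reference fluorescence (signal/background 2). PLI signal was expressed as effective and decay-corrected 177Lu activity.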

Data set [3] can be described thus: Body weight monitoring in treated mice. As to conditions: doxorubicin 6.9 µmol/kg, AN-238 0.2 µmol/kg, [^177Lu]Lu-DOTATATE 80 MBq/animal. In outline:
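Mice carrying growing MPC-mCherry tumours (5 ± 3 mm diameter) were grouped by similar mean tumour volume and randomly assigned to control or therapy; treatment began 15 days pci. Test compounds in Infesol 15 given via tail vein at 0.3 mL/30 g body weight. Three independent experiments followed an identical protocol, with data pooled.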

Structures can show the parent of a compound that is named as a salt.

Regarding “[^177Lu]Lu-DOTA-(Tyr^3)octreotate [[^177Lu]Lu-DOTATATE]”, the “fold more effective in reducing overall renal monoamine excretion compared to doxorubicin and AN-238” value in the data set with MPC-mCherry tumors [1] (14-28 days pci) is listed as 2 fold. Besides, in the data set with MPC-mCherry tumors [1], the “DAred, reduction of renal dopamine excretion [14-28 days pci]” value turned out to be 97.2 ± 0.9 %; the “NEred, reduction of renal norepinephrine excretion [14-28 days pci]” value is recorded as 99.6 ± 1.9 %; the “NMNred, reduction of renal normetanephrine excretion [14-28 days pci]” value is 100 ± 0.7 %. The “half-life of effective ^177Lu activity in tumors” value with MPC-mCherry tumors [2] came out at 48 h.

`COc1cccc2c1C(=O)c1c(O)c3c(c(O)c1C2=O)C[C@@](O)(C(=O)CO)C[C@@H]3O[C@H]1C[C@H](N)[C@H](O)[C@H](C)O1` [doxorubicin, doxorubicin hydrochloride]: in the data set with MPC-mCherry tumors [1], the “DAred, reduction of renal dopamine excretion [14-28 days pci]” value was 31.5 ± 11.3%; the “NEred, reduction of renal norepinephrine excretion [14-28 days pci]” value came out at 74.8 ± 7.5 %; the “NMNred, reduction of renal normetanephrine excretion [14-28 days pci]” value was 77.3 ± 5.1 %. For the same compound, the “body weight change after treatment” value in data set [3] is given as “tended to decrease immediately”.
